The entries come from a sample that favours hits as a whole.
Diaphorase inh: inhibits diaphorase or chemically oxidizes, flagging diaphorase assay artifacts | AID 1217 | inhibition, % at 20 µM | diaphorase resazurin-to-resorufin fluorescence, NADH, 16 min; bacterial (C. kluyveri) enzyme, not human | 0.69% of 190,000 active;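 active = primary screen inhibition at 20 µM above a set limit, cut at about 50% in these data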;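 also: plate controls were DMSO with full reaction for no effect and wells lacking NADH for full effect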
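controls = No-NADH positive control and DMSO neutral control | system = Clostridium kluyveri diaphorase enzyme | timing = reaction incubation of 16 min at room temperature | signal = resorufin fluorescence 544/590 nm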
DTT redox prof: compounds producing H2O2 with reducing agent – biochemical, NIH compound library profiling, artefact control for MLSCN library redox annotation, primary screen | 0.03% of 200,000 active | activation, % at 10 µM | DTT-dependent redox cycling H2O2, phenol red/HRP absorbance; 100% = 100 µM peroxide control, 0% = buffer;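 active = activation of at least 50% relative to the plate's high and low controls in the primary single-dose screen; inactive = activation below 50%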;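 also: compound incubated with DTT at 0.8 mM final as the reducing agent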
Lmaj promast: inhibitors of Leishmania major promastigote growth | AID 1063 | 9% of 200,000 active | Leishmania major promastigotes, resazurin fluorescence viability | inhibition, % at 10 µM;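 also: promastigotes grown with compound for 44 hours at 28 °C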
PfG6PD inh: PfG6PD (Plasmodium falciparum) enzyme inhibition. PfGluPho enzyme, NADPH resazurin-diaphorase fluorescence. inhibition, % at 20 µM. 0.78% of 350,000 active. AID 504690;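 active = inhibition reaching at least a set limit at 20 µM in the primary screen, cut at about 59% in these data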;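 also: 0% = DMSO wells with substrate and 100% = DMSO wells lacking glucose-6-phosphate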
Diaph act CS: counter-screen for diaphorase-based assays: diaphorase activators and chemical reducers; activation factor at 20 µM; AID 1229; 0.005% of 190,000 active; Diaphorase/resazurin coupled assay, resorufin fluorescence, 16 min; hits give high values; 1 = vehicle wells, 0 = NADH-free wells;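 active = diaphorase activity raised at least twofold by the compound at 20 µM; inactive = activation factor below 2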
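Material: bacterial diaphorase enzyme (C. kluyveri); amount: enzyme 0.07 U/mL final; reagent: NADH substrate 0.114 mM plus resazurin dye 0.1 mM, final; doses: single compound dose of 20 µM, 1% DMSO final; timing: 16 min enzyme reaction, ambient temperature; measured by: fluorescence of resorufin, 544 nm excitation, 590 nm emission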
G6PDH counter: inhibits Leuconostoc G6PDH, flagging false hits in G6PDH-based assays; AID 1020; Purified L. mesenteroides G6PDH, diaphorase/resazurin coupled fluorescence, 45 min; 0.12% of 200,000 active; inhibition, % at 5 µM
Numbers without * were called inactive; . = no result shown. Rule as the data show it, unless noted: active = inhibition above about 50%; inactive = the rest.

SMILES	Diaphorase inh	DTT redox prof	Lmaj promast	PfG6PD inh	Diaph act CS	G6PDH counter
Cc1cnccc1CN(C)Cc1cn(C)nc1-c1ccc(Oc2ccccc2)cc1	13	-1	89*	23	0.9	9
CNC[C@@H]1OCc2cnnn2CCCC(=O)N([C@H](C)CO)C[C@H]1C	.	.	.	-28	.	.
COc1cc([N+](=O)[O-])cc(/C=N/NC(=O)C(C)Nc2cccc3ccccc23)c1O (stereo not given)	70*	0	-11	-21	0.3	-16
CCOC(=O)c1ccc(NC(=O)CN(Cc2ccc(Cl)cc2)S(C)(=O)=O)cc1	20	0	100*	5	0.8	2
CC(=O)Nc1c(-c2cc(=O)oc3cc(C)ccc23)oc2ccccc12	.	.	.	15	.	.
c1ccc2c(Nc3ccc(N4CCOCC4)cc3)nc(N3CCOCC3)nc2c1	.	.	.	3	.	.
c1cncc(Cc2cc3ccccc3[nH]2)c1	4	1	50*	-1	1	-2
Cc1cccc(-c2ncc(CN3CCN(CCC(C)C)C(CCO)C3)cn2)c1 (stereo not given)	1	1	74*	6	1	14
Cc1ccccc1N(CC(=O)N/N=C/c1ccc(F)cc1)C(=O)c1ccccc1	18	0	99*	8	0.8	-2
CCCCC(=O)NC(c1ccccc1Cl)c1ccc2cccnc2c1O (stereo not given)	.	.	.	-29	.	.
Cc1cc(N=Cc2c(O)n(-c3ccc(C)c(C)c3)c(=O)c3ccccc23)no1	22	0	54*	.	0.8	4
COCCNC(=O)c1onc(CCl)c1C(=O)OC	-10	-7	92*	-1	1.1	4
CC1CCCC(NC(=O)COC(=O)c2cccc(NS(=O)(=O)/C=C/c3ccccc3)c2)C1C (stereo not given)	7	0	53*	-2	0.9	-16
Cc1cc(N2CCN(c3ccccc3)CC2)nc(-n2nc(C)cc2C)n1	15	0	72*	-2	0.9	2
CCOc1ccc2nc(N3CCC(C(=O)N4CCN(C5CCCCC5)CC4)CC3)sc2c1	-10	-1	95*	18	1.1	-16
COc1ccc(CC(=O)Nc2ccc(C(C)=O)cc2)cc1	.	-2	-1	-10	.	14
Cn1c(Sc2ccc(Br)cc2)c(C=O)c2ccccc21	14	0	57*	-12	0.9	2
O=C(c1cnn(C(=O)c2ccco2)c1)c1cc(F)ccc1O	.	.	.	-11	.	.
CCOc1cccc(CNn2cnnc2)c1OCc1ccccc1Cl	6	-4	4	9	0.9	1
C[C@H](NC(=O)c1ncn2c1C(=O)NC[C@H]2C)C(=O)OC(C)(C)C	.	.	.	3	.	.
CN(C)CCNCc1ccc(OC2CCCC2)cc1	-10	0	50*	1	1.1	10
O=C(COc1ncnc2ccccc12)N1CCN(S(=O)(=O)c2ccc(Cl)cc2)CC1	23	-1	-7	-19	0.8	0
CCOC(=O)CN1C(=O)C(O)=C(C(C)=O)C1c1ccc(F)cc1 (stereo not given)	0	2	-7	-3	1	12
Cn1cc(SCC(=O)N2CCOCC2)c2ccccc21	-18	-1	-5	11	1.2	23
CC(O)CNCCCOc1ccccc1OCc1ccccc1 (stereo not given)	5	0	99*	11	0.9	1
SMILES	Diaphorase inh	DTT redox prof	Lmaj promast	PfG6PD inh	Diaph act CS	G6PDH counter
Cc1ccc2nc3c(cc(S(=O)(=O)c4ccccc4)c(=N)n3Cc3ccco3)c(=O)n2c1	52*	-1	81*	5	0.5	-2
COCCNC(=O)CSc1nnc(-c2ccc(C)cc2)c(-c2ccc(C)cc2)n1	10	0	90*	-10	0.9	6
CC(C(=O)NCCc1ccc(F)cc1)N1CCN(Cc2ccccc2)CC1 (stereo not given)	-10	0	83*	10	1.1	5
O=C1CSC(c2ccccc2[N+](=O)[O-])N1CCc1ccccc1 (stereo not given)	13	0	19	0	0.9	10
Cc1cc(C)c2nc(N3CCC(C(=O)NCCCN4CCCCC4)CC3)sc2c1	8	0	97*	5	0.9	-2
COc1cc(-c2nnc(SCC(=O)Nc3ccc(C(=O)O)cc3)o2)cc(OC)c1OC	.	.	.	0	.	.
CCC(=O)OCCNc1cc(Sc2nccn2C)c2nonc2c1[N+](=O)[O-]	31	1	85*	29	0.7	-6
CC(C)(C)OC(=O)NC(CCCCNC=O)C(=O)O (stereo not given)	11	2	-3	-5	0.9	4
Clc1ccc(/C=C/c2nc3ccccc3[nH]2)c(Cl)c1	23	-3	37	30	0.8	-4
COC(=O)c1cc(=O)n(CCc2ccc(OC)c(OC)c2)c(=Nc2ccc(F)c(Cl)c2)s1	22	-1	98*	24	0.8	3
CC(C)(C)c1ccc(CN2N=Nc3ccccc3S2(=O)=O)cc1	37	2	101*	39	0.6	6
COc1ccc(NC(=O)CN2CCC(NC(=O)c3ccco3)CC2)c([N+](=O)[O-])c1	.	.	.	2	.	.
O=C(Nc1cc([N+](=O)[O-])ccc1N1CCOCC1)c1cccs1	.	.	.	-7	.	.
CCCN(Cc1ccccc1)C(=S)Nc1ccc(SC(F)F)cc1	18	0	53*	19	0.8	4
C=CC(C)(O)CCC=C(C)C (stereo not given)	.	.	.	2	.	.
Cc1ccn2c(CC(C)(C)C)c(-c3ccc(F)cc3)nc2c1	.	.	.	29	.	.
FC(F)(F)c1ccccc1CN1CCCC(N2CCN(c3ccccc3)CC2)C1 (stereo not given)	.	.	.	0	.	.
CCOC(=O)Cc1cnc(NC(=O)CSc2nc(C)c(CC)c(=O)[nH]2)s1	1	1	-2	-16	1	0
CCN(CC)c1ccc(NC(=O)c2ccccc2F)cc1S(=O)(=O)Nc1ccccc1OC	29	0	100*	52	0.7	4
COc1cc(-c2nnc(SCC(=O)c3ccccc3)o2)cc(OC)c1OC	16	1	10	1	0.8	3
CCCc1nc2sc3c(=O)n(N)cnc3c2c2c1COC(C)(C)C2	4	1	4	.	1	-7
CCN(CC)S(=O)(=O)c1ccc(OC(C)C)c(NC(=O)c2c3c(nc4ccccc24)CCN(Cc2ccccc2)C3)c1	15	0	58*	-4	0.9	-3
COc1ccc2c(c1)-c1nc(/N=C/c3c(O)ccc4ccccc34)sc1CC2	50	0	81*	43	0.5	38
CN(C)CCCN(Cc1ccccc1)C(=S)Nc1cccc(C(F)(F)F)c1	9	0	60*	15	0.9	7
CCOc1ccc(C(=O)/C=C/c2cc(OC)c(OC)c(OC)c2)cc1	-2	0	27	11	1	-3

Assay outcomes (PubChem)
